ChEMBL document CHEMBL1127084, “Synthesis and structure-activity studies of a series of [(hydroxybenzyl)amino]salicylates as inhibitors of EGF receptor-associated tyrosine kinase activity” (J Med Chem, 1993)

System: not listed separately
Assay: Inhibition of ER22 EGF-receptor expressing cell membrane tyrosine kinase activity
Conditions: not given
In short: (§1)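 Enzyme source was membrane fractions of ER 22 cells (CCL 39 cells transfected with EGF receptor). Inhibitors were added at various concentrations and phosphorylation of the peptide was measured.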

Row | IC50 | SMILES
1 | > 10 µM | COC(=O)c1cc(NCc2ccc(O)cc2)ccc1O

Biological target: not listed separately
Assay: Inhibition of tyrosine kinase activity in ER 22 membrane fraction by competition with the RRSrc peptide using [32P]-gamma ATP as radioligand
Assay type: cell membranes
Conditions: not given
In short: as §1

Row | IC50 | SMILES
2 | 5 µM | COC(=O)c1cc(NCc2cc(O)ccc2O)ccc1OC
3 | 45 µM | COC(=O)c1cc(NCc2ccccc2O)ccc1O
4 | > 10 µM | COC(=O)c1ccc(/N=C/c2cc(O)ccc2O)cc1O
5 | > 100 µM | COC(=O)c1cc(/N=C/c2cc(O)ccc2O)ccc1OC
6 | > 100 µM | COC(=O)c1cc(NCc2cc(OC)ccc2OC)ccc1O
7 | > 100 µM | O=C(O)c1cc(/N=C/c2ccccc2O)ccc1O
8 | > 100 µM | COC(=O)c1cc(/N=C/c2cccc(O)c2)ccc1O
9 | > 10 µM | O=C(O)c1cccc(/N=C/c2cc(O)ccc2O)c1
10 | > 100 µM | COC(=O)c1cc(/N=C/c2ccc(O)cc2O)ccc1O
11 | 5 µM | O=C(O)c1cc(/N=C/c2cc(O)ccc2O)ccc1O
12 | 0.6 µM | COC(=O)c1cc(NCc2cc(O)ccc2O)ccc1O
13 | > 10 µM | COC(=O)c1cc(/N=C/c2ccc(O)cc2)ccc1O
14 | 2.4 µM | O=C(O)c1cccc(NCc2cc(O)ccc2O)c1
15 | > 100 µM | COC(=O)c1cc(/N=C/c2ccccc2O)ccc1O
16 | 10 µM | COC(=O)c1cc(/N=C/c2ccc(O)c(O)c2)ccc1O
17 | 1.6 µM | COC(=O)c1cccc(NCc2cc(O)ccc2O)c1
18 | > 10 µM | COC(=O)c1cc(/N=C/c2cc(OC)ccc2OC)ccc1O
19 | 0.2 µM | COC(=O)c1ccc(NCc2cc(O)ccc2O)cc1O
20 | 25 µM | O=C(O)c1cc(NCc2ccccc2O)ccc1O
21 | 100 µM | COC(=O)c1cc(/N=C/c2cc(O)ccc2O)ccc1O

System: not listed separately
Assay: Inhibition of ER22 EGF-receptor expressing cell membrane tyrosine kinase activity at 100 uM
Conditions: not given

Row | inhibition | SMILES
22 | 37% | COC(=O)c1cc(NCc2cccc(O)c2)ccc1O

Biological target: Epidermal growth factor receptor (Homo sapiens) (UniProt P00533)
Conditions: ER22; 10 uM

Chain of Epidermal growth factor receptor (Homo sapiens) (P00533 whole entry): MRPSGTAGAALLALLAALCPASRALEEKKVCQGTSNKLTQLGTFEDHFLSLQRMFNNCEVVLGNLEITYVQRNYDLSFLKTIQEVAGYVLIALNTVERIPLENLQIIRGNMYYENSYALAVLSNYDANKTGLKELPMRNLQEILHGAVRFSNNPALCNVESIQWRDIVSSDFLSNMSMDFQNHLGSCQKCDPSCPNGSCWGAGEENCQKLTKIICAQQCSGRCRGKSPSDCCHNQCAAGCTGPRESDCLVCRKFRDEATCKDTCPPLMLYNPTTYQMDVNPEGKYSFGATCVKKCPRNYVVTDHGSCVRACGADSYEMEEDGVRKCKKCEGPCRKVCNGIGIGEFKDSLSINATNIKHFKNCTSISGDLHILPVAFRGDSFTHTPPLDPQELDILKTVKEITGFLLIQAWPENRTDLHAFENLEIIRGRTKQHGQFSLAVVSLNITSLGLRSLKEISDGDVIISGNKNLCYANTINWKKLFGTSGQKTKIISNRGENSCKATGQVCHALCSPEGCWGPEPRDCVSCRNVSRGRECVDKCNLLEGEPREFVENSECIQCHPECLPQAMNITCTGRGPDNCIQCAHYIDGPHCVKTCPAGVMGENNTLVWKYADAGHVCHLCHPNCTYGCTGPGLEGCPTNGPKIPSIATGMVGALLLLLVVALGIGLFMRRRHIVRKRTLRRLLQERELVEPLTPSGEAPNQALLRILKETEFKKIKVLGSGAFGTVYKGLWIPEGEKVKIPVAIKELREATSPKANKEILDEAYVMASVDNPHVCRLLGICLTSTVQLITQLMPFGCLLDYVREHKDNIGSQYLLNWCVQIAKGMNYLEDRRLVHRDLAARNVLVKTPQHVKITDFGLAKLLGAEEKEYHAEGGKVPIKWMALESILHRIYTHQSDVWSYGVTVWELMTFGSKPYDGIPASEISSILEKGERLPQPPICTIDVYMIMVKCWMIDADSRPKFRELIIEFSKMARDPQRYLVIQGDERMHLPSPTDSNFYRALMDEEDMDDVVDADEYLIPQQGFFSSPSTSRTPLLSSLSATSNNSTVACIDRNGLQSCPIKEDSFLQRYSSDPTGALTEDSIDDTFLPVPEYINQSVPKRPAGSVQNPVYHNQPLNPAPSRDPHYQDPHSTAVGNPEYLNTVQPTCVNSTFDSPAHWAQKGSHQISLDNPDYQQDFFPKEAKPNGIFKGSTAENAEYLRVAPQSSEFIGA

Row | inhibition | SMILES
23 | 14% | COC(=O)c1cc(/N=C/c2cc(OC)ccc2OC)ccc1O

Biological target: Epidermal growth factor receptor (Homo sapiens) (UniProt P00533)
Conditions: ER22; 20 uM

Row | inhibition | SMILES
24 | 18% | COC(=O)c1cc(NCc2cc(OC)ccc2OC)ccc1O
25 | 20% | COC(=O)c1cc(/N=C/c2cccc(O)c2)ccc1O
26 | 65% | COC(=O)c1cc(/N=C/c2ccc(O)cc2O)ccc1O
27 | 37% | COC(=O)c1cc(/N=C/c2ccc(O)c(O)c2)ccc1O
